Tests used:
[1] = tested on: Rattus norvegicus; assay: pharmacokinetic parameter area under the curve (AUC) was reported in rat after oral administration; type: ADME, organism-based; conditions: in vivo
In short: (§1)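 Rats were dosed with the hydrochloride salt at 2 mg/kg intravenously and orally. Plasma pharmacokinetic parameters were derived from each route, and F was taken from the oral versus intravenous exposure. Some rat data were normalized from a 2.4 to a 2 mg/kg dose.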

[2] = half life was reported in rat after intravenous administration; type: ADME, organism-based; conditions: in vivo; in short: as §1
[3] = half life was reported in dog after oral administration; type: ADME, organism-based, Canis lupus familiaris; conditions: in vivo
[4] = Pharmacokinetic parameter Tmax was reported in rat after intravenous administration; type: ADME, organism-based; conditions: in vivo; in short: as §1
[5] = Oral bioavailability in rat; type: ADME, organism-based; conditions: in vivo; in short: as §1
[6] = target: Serine protease 1 (Homo sapiens, UniProt P07477); assay: The compound was evaluated for its inhibitory activity against trypsin using selectivity assay
[7] = tested on: Rattus norvegicus; assay: pharmacokinetic parameter area under the curve (AUC) was reported in rat after intravenous administration; type: ADME, organism-based; conditions: in vivo; in short: as §1
[8] = tested on: Canis familiaris; assay: pharmacokinetic parameter area under the curve (AUC) was reported in dog after intravenous administration; type: ADME, organism-based, Canis lupus familiaris; conditions: in vivo
[9] = Pharmacokinetic parameter Tmax was reported in dog after oral administration; type: ADME, organism-based, Canis lupus familiaris; conditions: in vivo
[10] = half life was reported in rat after oral administration; type: ADME, organism-based; conditions: in vivo; in short: as §1
[11] = target: T1, Neutrophil elastase (Homo sapiens) (UniProt P08246); conditions: Canis lupus familiaris; 2 mg/kg
T1 sequence (whole entry): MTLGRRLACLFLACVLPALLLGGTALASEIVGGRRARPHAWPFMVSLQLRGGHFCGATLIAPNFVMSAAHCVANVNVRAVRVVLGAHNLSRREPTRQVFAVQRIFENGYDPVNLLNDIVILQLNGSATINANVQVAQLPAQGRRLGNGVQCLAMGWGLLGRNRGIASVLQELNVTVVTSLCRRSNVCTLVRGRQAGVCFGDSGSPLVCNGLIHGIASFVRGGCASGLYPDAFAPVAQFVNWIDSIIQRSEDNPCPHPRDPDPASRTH

[12] = target: T1, Neutrophil elastase (Homo sapiens); conditions: Canis lupus familiaris; Blood; 2 mg/kg
[13] = Pharmacokinetic parameter Cmax was reported after in rat oral administration; type: ADME, organism-based; design: route oral; conditions: in vivo; in short: as §1
[14] = Pharmacokinetic parameter Tmax was reported in rat after oral administration; type: ADME, organism-based; conditions: in vivo; in short: as §1
[15] = Oral bioavailability in dog; type: ADME, organism-based, Canis lupus familiaris; conditions: in vivo
[16] = target: T1, Neutrophil elastase (Homo sapiens)
[17] = tested on: Canis familiaris; assay: pharmacokinetic parameter area under the curve (AUC) was reported in dog after oral administration; type: ADME, organism-based, Canis lupus familiaris; conditions: in vivo
[18] = pharmacokinetic parameter volume of distribution (Vd) was reported in dog after intravenous administration; type: ADME, organism-based, Canis lupus familiaris; conditions: in vivo, read-out: Vd area
[19] = half life was reported in dog after intravenous administration; type: ADME, organism-based, Canis lupus familiaris; conditions: in vivo
[20] = target: T2, Cathepsin G (Homo sapiens, UniProt P08311); assay: The compound was evaluated for its inhibitory activity against cathepsin G using selectivity assay
T2 sequence (P08311 whole entry): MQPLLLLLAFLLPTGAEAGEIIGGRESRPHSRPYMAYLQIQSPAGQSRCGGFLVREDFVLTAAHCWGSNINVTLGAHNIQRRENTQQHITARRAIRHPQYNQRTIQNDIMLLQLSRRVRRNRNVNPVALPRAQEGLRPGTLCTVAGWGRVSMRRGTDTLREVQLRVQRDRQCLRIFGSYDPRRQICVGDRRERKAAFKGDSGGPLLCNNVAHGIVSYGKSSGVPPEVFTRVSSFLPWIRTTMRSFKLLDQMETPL

[21] = Pharmacokinetic parameter Cmax was reported after in dog oral administration; type: ADME, organism-based, Canis lupus familiaris; design: route oral; conditions: in vivo
[22] = pharmacokinetic parameter volume of distribution (Vd) was reported in rat after intravenous administration; type: ADME, organism-based; conditions: in vivo, read-out: Vd area; in short: as §1
[23] = Half life time in dog was reported in Discrete dosage; type: ADME, organism-based, Canis lupus familiaris; conditions: in vivo
[24] = Pharmacokinetic parameter Varea in dog was reported in Cassette dosage; type: ADME, organism-based, Canis lupus familiaris; conditions: in vivo, read-out: Varea
In short: (§2)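 Dog cassette: the set of compounds was given intravenously into the femoral vein to a beagle dog at 0.2 mg/kg body weight per compound. Jugular blood was sampled from 5 min to 24 h postdose. Plasma was prepared by solid phase extraction, then analysed by HPLC with single ion monitoring MS using 0.1% formic acid in water:methanol (70:30).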

[25] = Half life time in dog was reported in cassette dosage; type: ADME, organism-based, Canis lupus familiaris; conditions: in vivo; in short: as §2
[26] = Pharmacokinetic parameter clearance in dog was reported in Cassette dosage; type: ADME, organism-based, Canis lupus familiaris; conditions: plasma, read-out: Clp; in short: as §2
[27] = Pharmacokinetic parameter clearance in dog was reported in Discrete dosage; type: ADME, organism-based, Canis lupus familiaris; conditions: plasma, read-out: Clp
[28] = Pharmacokinetic parameter Varea in dog was reported in Discrete dosage; type: ADME, organism-based, Canis lupus familiaris; conditions: in vivo, read-out: Varea
[29] = target: Chymotrypsinogen A (Bos taurus, UniProt P00766); assay: The compound was evaluated for its inhibitory activity against Chymotrypsinogen using selectivity assay
In short: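 Selectivity counter-screen against chymotrypsin, run essentially per an earlier published protocol; inhibitor preincubated with enzyme for 15 min before activity read-out.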

[30] = target: T1, Neutrophil elastase (Homo sapiens); conditions: Canis lupus familiaris; Blood; 2 mg/kg; remark: listed apart in the source
[31] = Pharmacokinetic parameter Tmax was reported in dog after intravenous administration; type: ADME, organism-based, Canis lupus familiaris; conditions: in vivo

Sequence of Serine protease 1 (P07477 whole entry): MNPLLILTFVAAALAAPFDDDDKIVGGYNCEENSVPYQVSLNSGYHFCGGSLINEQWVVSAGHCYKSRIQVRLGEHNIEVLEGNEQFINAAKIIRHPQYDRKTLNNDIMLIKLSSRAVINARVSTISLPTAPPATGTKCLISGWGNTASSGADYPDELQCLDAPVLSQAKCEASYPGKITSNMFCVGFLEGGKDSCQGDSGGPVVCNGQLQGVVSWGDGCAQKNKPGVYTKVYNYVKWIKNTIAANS

Row | SMILES | AUC [1] [ng·h/mL] | half-life [2] [min] | half-life [3] [min] | Tmax [4] [min] | bioavailability [5] [%] | IC50 [6] [µM] | AUC [7] [ng·h/mL] | AUC [8] [ng·h/mL] | Tmax [9] [min] | half-life [10] [min] | inhibition [11] [%] | Cmax [13] [ng/mL] | Tmax [14] [min] | bioavailability [15] [%] | half-life [23] [min] | Vd [24] [L/kg] | half-life [25] [min] | clearance [26] [mL/min/kg] | clearance [27] [mL/min/kg] | Vd [28] [L/kg] | further results
1 | CC(C)[C@@H]1C(=O)N(S(C)(=O)=O)[C@@H]2CCN(C(=O)/C=C/CN3CCCCC3)[C@H]21.Cl | 263 | 66 | 96 | 3 | 60 | > 100 | 424 | 405 | 42 | 48 | 97 | 232 | 30 | 100 | – | – | – | – | – | – | inhibition [12]: 100%; k on [16]: 6630 M⁻¹ s⁻¹; AUC [17]: 430 ng·h/mL; Vd [18]: 3.5 L/kg; half-life [19]: 90 min; IC50 [20]: > 100 µM; Cmax [21]: 152 ng/mL; Vd [22]: 7.5 L/kg
2 | CC(C)[C@@H]1C(=O)N(S(C)(=O)=O)[C@@H]2CCN(C(=O)c3ccc(CCN4CCCCC4)cc3)[C@H]21 | – | – | – | – | – | – | – | – | – | – | – | – | – | – | 12 | 6.6 | 30 | 161 | 220 | 3.8 | –
3 | CC(C)C1C(=O)N(S(C)(=O)=O)C2CCN(C(=O)c3ccc(CNC4CC4)cc3)C12 (stereo unspecified) | – | – | – | – | – | – | – | – | – | – | – | – | – | – | 30 | 4.3 | 30 | 97 | 94 | 3.8 | –
4 | CC(C)[C@@H]1C(=O)N(S(C)(=O)=O)[C@@H]2CCN(C(=O)c3ccc(CN(C)C(C)C)c(Br)c3)[C@H]21 | – | – | – | – | – | – | – | – | – | – | – | – | – | – | – | 4.4 | 18 | 176 | – | – | –
5 | CC(C)C1C(=O)N(S(C)(=O)=O)C2CCN(C(=O)c3ccc(CNC4CC4)nc3)C12 (stereo unspecified) | – | – | – | – | – | – | – | – | – | – | – | – | – | – | – | 2.9 | 42 | 46 | – | – | –
6 | CC(C)C1C(=O)N(S(C)(=O)=O)C2CCN(C(=O)c3csc(CN4CCCC4)n3)C12 (stereo unspecified) | – | – | – | – | – | – | – | – | – | – | – | – | – | – | – | 4.8 | 60 | 53 | – | – | –
7 | CC(C)[C@@H]1C(=O)N(S(C)(=O)=O)[C@@H]2CCN(C(=O)/C=C/CNC3CC3)[C@H]21 | – | – | – | – | – | – | – | – | – | – | – | – | – | – | 54 | 2.5 | 60 | 28 | 40 | 2.9 | –
8 | CCCN(C)Cc1ccc(C(=O)N2CCC3C2C(C(C)C)C(=O)N3S(C)(=O)=O)cc1 (stereo unspecified) | – | – | – | – | – | – | – | – | – | – | – | – | – | – | 12 | 7.6 | 42 | 134 | 197 | 3.5 | –
9 | CC(C)C1C(=O)N(S(C)(=O)=O)C2CCN(C(=O)/C=C/CN3CCCCC3)C12 (stereo unspecified) | – | – | – | – | – | – | – | – | – | – | – | – | – | – | 108 | 3.3 | 120 | 20 | 19 | 2.7 | –
10 | CC(C)[C@@H]1C(=O)N(S(C)(=O)=O)[C@@H]2CCN(C(=O)C3CN(CC(C)(C)C)C3)[C@H]21.Cl | 217 | 48 | 126 | 1.8 | 45 | > 100 | 482 | 488 | 54 | 72 | 92 | 142 | 45 | 90 | – | – | – | – | – | – | IC50 [29]: 31 µM; inhibition [30]: 99%; k on [16]: 6310 M⁻¹ s⁻¹; AUC [17]: 417 ng·h/mL; Vd [18]: 3.5 L/kg; half-life [19]: 108 min; IC50 [20]: > 100 µM; Cmax [21]: 130 ng/mL; Vd [22]: 4.9 L/kg
11 | CC(C)[C@@H]1C(=O)N(S(C)(=O)=O)[C@@H]2CCN(C(=O)c3coc(CN4CCCC4)n3)[C@H]21.Cl | 93 | 24 | 84 | 1.8 | 24 | > 100 | 392 | 286 | 30 | 78 | 100 | 147 | 15 | 100 | – | – | – | – | – | – | IC50 [29]: 3 µM; inhibition [30]: 100%; k on [16]: 30500 M⁻¹ s⁻¹; AUC [17]: 308 ng·h/mL; Vd [18]: 3.4 L/kg; Tmax [31]: 1.8 min; half-life [19]: 60 min; IC50 [20]: > 100 µM; Cmax [21]: 138 ng/mL; Vd [22]: 2.6 L/kg
12 | CC(C)[C@@H]1C(=O)N(S(C)(=O)=O)[C@@H]2CCN(C(=O)c3cnc(CNC4CC4)cn3)[C@H]21.Cl | 64 | 18 | 24 | 1.8 | 43 | > 100 | 148 | 220 | 15 | 24 | 92 | 135 | 15 | 120 | – | – | – | – | – | – | IC50 [29]: 0.54 µM; inhibition [30]: 99%; k on [16]: 252000 M⁻¹ s⁻¹; AUC [17]: 147 ng·h/mL; Vd [18]: 1.9 L/kg; half-life [19]: 24 min; IC50 [20]: > 100 µM; Cmax [21]: 205 ng/mL; Vd [22]: 5 L/kg

Reference: ChEMBL document CHEMBL1135761, “Discovery of further pyrrolidine trans-lactams as inhibitors of human neutrophil elastase (HNE) with potential as development candidates and the crystal structure of HNE complexed with an inhibitor (GW475151)” (J Med Chem, 2002)
